Data taken from ChEMBL document CHEMBL4725463, “Vinyl Sulfone-Based Inhibitors of Nonstructural Protein 2 Block the Replication of Venezuelan Equine Encephalitis Virus” (ACS Med Chem Lett, 2020).

Experiments:
[1] = system: Venezuelan equine encephalitis virus; assay: Antiviral activity against Venezuelan equine encephalitis virus TC-83 infected in human BE(2)-M17 cells pretreated with compound for 2 hrs followed by viral infection at MOI of 1.2 and measured after 7 hrs by immunostaining based confocal microscopic analysis; type: functional, organism-based; conditions: strain TC-83, SK-N-BE(2)-M17
[2] = Selectivity index, ratio of CC50 for cytotoxicity against mouse Neuro-2a cells to EC50 for antiviral activity against Venezuelan equine encephalitis virus TC-83 infected in mouse Neuro-2a cells; type: toxicity, cell-based; conditions: read-out: Ratio CC50/EC50
[3] = system: Venezuelan equine encephalitis virus; assay: Antiviral activity against Venezuelan equine encephalitis virus TC-83 infected in mouse Neuro-2a cells pretreated with compound for 2 hrs followed by viral infection at MOI of 3.5 and measured after 7 hrs by immunostaining based confocal microscopic analysis; type: functional, organism-based; conditions: strain TC-83, N2a
[4] = Selectivity index, ratio of CC50 for cytotoxicity against human BE(2)-M17 cells to EC50 for antiviral activity against Venezuelan equine encephalitis virus TC-83 infected in human BE(2)-M17 cells; type: toxicity, cell-based; conditions: read-out: Ratio CC50/EC50
[5] = Cytotoxicity against human SK-N-BE(2)-M17 cells; type: cell-based
[6] = Cytotoxicity against mouse N2a cells; type: cell-based
[7] = system: Venezuelan equine encephalitis virus; assay: Antiviral activity against Venezuelan equine encephalitis virus IC-SH3 infected in HeLa cells pretreated with compound for 2 hrs followed by viral infection at MOI of 0.1 and measured after 20 hrs by immunostaining based confocal microscopic analysis; type: functional, organism-based
[8] = system: Venezuelan equine encephalitis virus; assay: Antiviral activity against Venezuelan equine encephalitis virus IC-SH3 infected in VeroE6 cells pretreated with compound for 2 hrs followed by viral infection at MOI of 0.01 and measured after 20 hrs by immunostaining based confocal microscopic analysis; type: functional, organism-based; conditions: IC-SH3, Vero C1008
[9] = Cytotoxicity against human HeLa cells; type: cell-based
[10] = Cytotoxicity against green monkey Vero C1008 cells; type: cell-based; conditions: chlorocebus sabaeus
[11] = system: Venezuelan equine encephalitis virus; assay: Antiviral activity against Venezuelan equine encephalitis virus TC-83 infected in mouse cortical neurons at MOI of 0.04 after 20 hrs by immunostaining based confocal microscopic analysis; type: functional, organism-based, Cortical neuron; conditions: strain TC-83, Cortical neurone
[12] = target: Polyprotein P1234 (Venezuelan equine encephalitis virus) (UniProt P27282); assay: Inhibition of recombinant VEEV nsP2 expressed in Escherichia coli BL21(DE3) using V12 as substrate after 24 hrs by discontinuous gel assay
Sequence of Polyprotein P1234 (Venezuelan equine encephalitis virus) (P27282 whole entry): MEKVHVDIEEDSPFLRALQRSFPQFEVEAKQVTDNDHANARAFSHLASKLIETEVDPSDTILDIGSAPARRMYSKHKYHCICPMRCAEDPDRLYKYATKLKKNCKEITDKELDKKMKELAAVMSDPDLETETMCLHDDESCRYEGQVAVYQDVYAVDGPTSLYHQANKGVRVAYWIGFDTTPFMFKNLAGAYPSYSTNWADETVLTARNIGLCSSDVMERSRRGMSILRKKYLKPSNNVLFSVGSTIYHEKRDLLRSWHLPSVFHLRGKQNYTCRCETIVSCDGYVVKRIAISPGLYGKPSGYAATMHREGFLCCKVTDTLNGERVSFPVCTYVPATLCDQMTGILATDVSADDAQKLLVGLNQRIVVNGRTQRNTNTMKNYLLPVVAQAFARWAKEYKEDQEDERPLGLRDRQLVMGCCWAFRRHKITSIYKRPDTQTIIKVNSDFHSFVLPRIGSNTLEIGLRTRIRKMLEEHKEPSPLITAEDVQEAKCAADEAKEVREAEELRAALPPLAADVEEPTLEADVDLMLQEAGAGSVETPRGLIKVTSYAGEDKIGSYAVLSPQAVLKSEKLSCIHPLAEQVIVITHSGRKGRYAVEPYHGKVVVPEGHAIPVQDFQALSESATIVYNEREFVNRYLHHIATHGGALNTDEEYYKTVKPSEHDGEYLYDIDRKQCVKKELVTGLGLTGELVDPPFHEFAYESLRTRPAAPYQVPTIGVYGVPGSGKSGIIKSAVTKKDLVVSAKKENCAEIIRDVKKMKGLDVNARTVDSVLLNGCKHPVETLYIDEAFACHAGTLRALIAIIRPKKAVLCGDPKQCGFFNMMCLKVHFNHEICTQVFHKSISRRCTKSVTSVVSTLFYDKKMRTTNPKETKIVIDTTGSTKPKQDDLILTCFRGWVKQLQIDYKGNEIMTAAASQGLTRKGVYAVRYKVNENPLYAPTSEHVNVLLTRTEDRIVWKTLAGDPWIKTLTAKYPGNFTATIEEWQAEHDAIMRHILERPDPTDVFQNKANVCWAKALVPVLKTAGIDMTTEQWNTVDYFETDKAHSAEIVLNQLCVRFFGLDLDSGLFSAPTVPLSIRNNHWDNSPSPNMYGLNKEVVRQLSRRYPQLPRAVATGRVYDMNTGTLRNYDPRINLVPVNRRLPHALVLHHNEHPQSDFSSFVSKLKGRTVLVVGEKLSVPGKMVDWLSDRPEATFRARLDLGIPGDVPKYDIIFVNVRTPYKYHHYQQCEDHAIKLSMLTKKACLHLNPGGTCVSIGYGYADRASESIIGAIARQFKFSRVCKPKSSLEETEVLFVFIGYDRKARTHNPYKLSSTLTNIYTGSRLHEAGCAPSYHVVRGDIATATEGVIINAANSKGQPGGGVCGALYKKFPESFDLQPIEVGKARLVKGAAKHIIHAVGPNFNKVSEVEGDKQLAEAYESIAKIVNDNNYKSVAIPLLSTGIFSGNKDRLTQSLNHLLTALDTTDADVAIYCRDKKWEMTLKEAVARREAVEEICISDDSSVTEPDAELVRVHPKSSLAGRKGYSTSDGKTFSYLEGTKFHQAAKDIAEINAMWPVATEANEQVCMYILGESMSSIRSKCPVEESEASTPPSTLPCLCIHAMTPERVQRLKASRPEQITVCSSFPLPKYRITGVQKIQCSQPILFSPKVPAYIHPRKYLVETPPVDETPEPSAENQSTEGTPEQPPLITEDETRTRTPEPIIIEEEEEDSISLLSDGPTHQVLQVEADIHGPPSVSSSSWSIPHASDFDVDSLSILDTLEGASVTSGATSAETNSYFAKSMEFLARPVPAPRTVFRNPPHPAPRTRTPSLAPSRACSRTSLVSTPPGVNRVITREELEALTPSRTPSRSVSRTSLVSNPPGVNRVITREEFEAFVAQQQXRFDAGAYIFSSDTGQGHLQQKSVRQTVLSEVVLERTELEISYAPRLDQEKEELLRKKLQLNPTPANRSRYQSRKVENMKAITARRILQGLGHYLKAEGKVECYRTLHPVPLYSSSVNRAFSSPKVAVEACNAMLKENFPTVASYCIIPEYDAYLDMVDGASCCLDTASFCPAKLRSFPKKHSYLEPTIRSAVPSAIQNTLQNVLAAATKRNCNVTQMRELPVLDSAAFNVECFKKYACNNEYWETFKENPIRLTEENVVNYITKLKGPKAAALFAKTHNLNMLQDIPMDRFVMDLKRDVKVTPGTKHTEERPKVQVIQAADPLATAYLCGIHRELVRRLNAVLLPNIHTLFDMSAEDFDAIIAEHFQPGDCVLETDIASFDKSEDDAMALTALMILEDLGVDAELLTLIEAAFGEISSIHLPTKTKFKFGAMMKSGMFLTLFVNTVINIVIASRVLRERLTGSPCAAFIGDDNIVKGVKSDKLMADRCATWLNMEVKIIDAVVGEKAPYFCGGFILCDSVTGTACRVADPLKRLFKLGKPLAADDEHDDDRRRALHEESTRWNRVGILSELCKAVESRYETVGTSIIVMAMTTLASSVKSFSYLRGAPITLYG
How it was run: (§1)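 Recombinant tag-free VEEV nsP2 (1 μM) was incubated with the V12 CFP-YFP FRET substrate (10 μM) and compound in 50 mM HEPES pH 7.4 for 24 h at room temperature. Compound was tested at 3.6 to 0.03 μM in 2-fold steps. Uncut and cleaved V12 were resolved on gel, and percentage inhibition was estimated at 0.9 μM.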

[13] = target: Polyprotein P1234 (Venezuelan equine encephalitis virus) (UniProt P27282); assay: Inhibition of recombinant VEEV nsP2 expressed in Escherichia coli BL21(DE3) using V12 as substrate at 20 uM after 24 hrs by discontinuous gel assay relative to control
How it was run: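 VEEV nsP2 (1 μM) was exposed to compound at 20 μM in the presence of 10 μM V12 CFP-YFP FRET substrate. Protease inactivation was judged by cleavage of V12.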

[14] = target: Polyprotein P1234 (Venezuelan equine encephalitis virus) (UniProt P27282); assay: Inhibition of recombinant VEEV nsP2 expressed in Escherichia coli BL21(DE3) using V12 as substrate at 0.9 uM after 24 hrs by discontinuous gel assay relative to control; how it was run: as §1
[15] = Selectivity index, ratio of CC50 for cytotoxicity against mouse cortical neurons to EC50 for antiviral activity against Venezuelan equine encephalitis virus TC-83 infected in mouse cortical neurons; type: toxicity; conditions: read-out: Ratio CC50/EC50
[16] = Cytotoxicity against mouse cortical neurons; type: cell-based, Cortical neurone
[17] = Selectivity ratio of CC50 for cytotoxicity against human HeLa cells to EC50 for antiviral activity against Venezuelan equine encephalitis virus IC-SH3 infected in HeLa cells; type: toxicity, cell-based; conditions: read-out: Ratio CC50/EC50
[18] = Selectivity ratio of CC50 for cytotoxicity against green monkey VeroE6 cells to EC50 for antiviral activity against Venezuelan equine encephalitis virus IC-SH3 infected in VeroE6 cells; type: toxicity, cell-based; conditions: read-out: Ratio CC50/EC50
[19] = system: Venezuelan equine encephalitis virus; assay: Antiviral activity against Venezuelan equine encephalitis virus Trinidad infected in Vero cells at MOI of 0.01 after 20 hrs by immunostaining based confocal microscopic analysis; type: functional, organism-based
[20] = system: Venezuelan equine encephalitis virus; assay: Antiviral activity against Venezuelan equine encephalitis virus Trinidad infected in HeLa cells at MOI of 0.1 after 20 hrs by immunostaining based confocal microscopic analysis; type: functional, organism-based
[21] = Selectivity index, ratio of CC50 for cytotoxicity against african green monkey Vero cells to EC50 for antiviral activity against Venezuelan equine encephalitis virus Trinidad infected in Vero cells; type: toxicity, cell-based; conditions: read-out: Ratio CC50/EC50
[22] = Selectivity index, ratio of CC50 for cytotoxicity against human HeLa cells to EC50 for antiviral activity against Venezuelan equine encephalitis virus Trinidad infected in HeLa cells; type: toxicity, cell-based; conditions: read-out: Ratio CC50/EC50
[23] = Cytotoxicity against green monkey Vero cells; type: cell-based; conditions: chlorocebus sabaeus

Compound | EC50 [1] [µM] | selectivity ratio [2] | EC50 [3] [µM] | selectivity ratio [4] | CC50 [5] [µM] | CC50 [6] [µM] | EC50 [7] [µM] | EC50 [8] [µM] | CC50 [9] [µM] | CC50 [10] [µM] | also measured
COC(=O)/C=C/CNC(=O)c1c[nH]c2ccc(Br)cc12 | 3 | > 2 | 11 | 4 | 12 | > 25 | – | – | – | – | –
CN1CCN(C)/C(=N\c2ccc([N+](=O)[O-])cc2C(=O)Nc2ccccc2)C1 | 0.01 | > 125 | 0.02 | > 250 | > 2.25 | > 2.5 | – | – | – | – | –
COC(=O)CCCNC(=O)c1cccc2c1NCCC2 | – | – | – | – | – | – | > 30 | > 30 | > 30 | > 30 | –
CC1=CC(C)(C)Nc2c(C(=O)N[C@@H](C)/C=C/S(C)(=O)=O)cccc21 | 4.5 | > 7.3 | 3.4 | > 5 | > 25 | > 25 | – | – | – | – | EC50 [11]: 2.7 µM; inhibition [12]: Dose-dependent effect; inhibition [13]: 100%; inhibition [14]: 59%; selectivity ratio [15]: > 9.7; CC50 [16]: > 25 µM
C[C@@H]1CC(C)(C)Nc2c(C(=O)N[C@@H](C)/C=C/S(C)(=O)=O)cccc21 | 3.3 | > 7 | 3.7 | > 7.5 | > 25 | > 25 | – | – | – | – | inhibition [12]: Dose-dependent effect; inhibition [13]: 100%; inhibition [14]: 71%
COC(=O)/C=C/CNC(=O)c1cccc2c1NC(C)(C)C[C@H]2C | > 25 | > 1 | 22 | – | 11 | > 25 | 1.2 | 8.2 | > 30 | > 30 | selectivity ratio [17]: > 26; selectivity ratio [18]: > 4
C[C@@H]1CC(C)(C)Nc2c(C(=O)N[C@H](/C=C/S(C)(=O)=O)Cc3ccccc3)cccc21 | 9.3 | > 4 | 13 | > 5.4 | > 50 | > 50 | – | – | – | – | –
COC(=O)/C=C/CNC(=O)c1cc(C)cc2c1NC(C)(C)C=C2C | – | – | – | – | – | – | 8.7 | 8.6 | > 30 | > 30 | selectivity ratio [17]: > 4; selectivity ratio [18]: > 3.5
C[C@@H]1CC(C)(C)Nc2c(C(=O)NC/C=C/S(C)(=O)=O)cccc21 | 1.4 | > 12 | 2 | > 18 | > 25 | > 25 | – | – | – | – | EC50 [19]: 2.4 µM; EC50 [20]: 1.6 µM; EC50 [11]: 8 µM; inhibition [12]: Dose-dependent effect; inhibition [13]: 100%; inhibition [14]: 39%; selectivity ratio [21]: > 12; selectivity ratio [22]: > 19; selectivity ratio [15]: 6; CC50 [23]: 30 µM; CC50 [16]: 48 µM
COC(=O)/C=C/CNC(=O)c1cccc2c1NCCC2 | – | – | – | – | – | – | 18 | > 30 | > 30 | > 30 | selectivity ratio [17]: > 2
CC1=CC(C)(C)Nc2c(C(=O)NC/C=C/S(C)(=O)=O)cccc21 | 2 | > 5 | 5 | > 9 | 19.6 | 27 | – | – | – | – | EC50 [19]: 5 µM; EC50 [20]: 1.4 µM; EC50 [11]: 6 µM; selectivity ratio [21]: 7; selectivity ratio [22]: > 22; selectivity ratio [15]: > 4; CC50 [23]: 30 µM; CC50 [16]: > 25 µM
COC(=O)CCCNC(=O)c1cc(C)cc2c1NC(C)(C)C=C2C | – | – | – | – | – | – | > 30 | > 30 | > 30 | > 30 | –
COC(=O)CCCNC(=O)c1cccc2c1NC(C)(C)C[C@H]2C | – | – | – | – | – | – | > 30 | > 30 | > 30 | > 30 | –
O=C(N[C@H](/C=C/S(=O)(=O)c1ccccc1)Cc1ccccc1)c1cccc2cccnc12 | 17 | > 2 | 19 | 1 | 16 | 46 | – | – | – | – | –
COC(=O)CCCNC(=O)c1cccc2c1NC(C)(C)C=C2C | – | – | – | – | – | – | > 30 | > 30 | > 30 | > 30 | –
COC(=O)/C=C/CNC(=O)c1cccc2c1NC(C)(C)C=C2C | 4.5 | – | > 25 | 1.5 | 18.1 | – | 0.6 | 6.5 | > 30 | 6.7 | selectivity ratio [17]: > 55; selectivity ratio [18]: > 5
CC1=CC(C)(C)Nc2c(C(=O)N[C@H](/C=C/S(C)(=O)=O)Cc3ccccc3)cccc21 | 17 | > 4 | 13 | > 2 | > 38 | > 50 | – | – | – | – | –
